Data taken from ChEMBL document CHEMBL1145405, “Synthesis, biochemical, and cellular evaluation of farnesyl monophosphate prodrugs as farnesyltransferase inhibitors” (J Med Chem, 2007).
Each block holds one compound with its values, some of them ahead of it. The source made the active and inactive calls. No cut-off for these calls is given here.

Columns and labels:
[1] = target: Protein farnesyltransferase (Rattus norvegicus); experiment: Inhibition of farnesyltransferase assessed as farnesylation of Dansyl-GCVLS peptide
[2] = Cell cycle arrest in human STS-26T cells assessed as accumulation in G2/M phase at 1 uM after 24 hrs; assay type: functional, cell-based
Summary of the method: (§1)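 STS-26T cells were grown in RPMI-1640 with 5% FBS and penicillin/streptomycin at 37 °C under 5% CO2. About 24 h after plating, cells were treated with 1 µM compound, alone or with 1 µM lovastatin, against a DMSO control. After 24 h, DNA content was read by flow cytometry (at least 10^4 events). G1, S and G2/M percentages of the nonapoptotic population came from histogram fitting.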

[3] = Apoptosis in human STS-26T cells at 1 uM after 24 hrs; assay type: functional
[4] = Cell cycle arrest in human STS-26T cells assessed as accumulation in G1 phase at 1 uM after 24 hrs; assay type: functional, cell-based
Summary of the method: as §1

[5] = Cell cycle arrest in human STS-26T cells assessed as accumulation in S phase at 1 uM after 24 hrs; assay type: functional, cell-based
Summary of the method: as §1

[6] = test system: STS-26T; experiment: Growth inhibition of human STS-26T cells at 1 to 5 uM after 24 hrs; assay type: functional, cell-based
Summary of the method: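 STS-26T cultures were plated in medium with 5% FBS and dosed about 24 h later at 1, 3 or 5 µM, alone or with 1 µM lovastatin, against a DMSO vehicle. Cells were harvested at various times by trypsinization and counted with a hemocytometer; viability was judged by trypan blue exclusion. Values are means ± SD of three culture dishes.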

- IC50 [1]: 0.013 µM
Compound: C=CC/C(=C\COP(=O)(O)O)CC/C=C(\C)CCC=C(C)C

Compound: CC[C@H](C)C(=O)O[C@H]1C[C@@H](C)C=C2C=C[C@H](C)[C@H](CC[C@@H]3C[C@@H](O)CC(=O)O3)[C@H]21 [LOVASTATIN]
- Activity [2]: 10%
- Activity [3]: 0.3%
- Activity [4]: 53%
- Activity [5]: 37%

Compound: C=CC/C(=C\COP(=O)(OCc1ccc([N+](=O)[O-])o1)N(C)CCCCCl)CC/C=C(\C)CCC=C(C)C (centres undefined)
- Activity [6]: inactive
- Activity [2]: 12%
- Activity [3]: 0.5%
- Activity [4]: 48%
- Activity [5]: 40%

- IC50 [1]: 5 µM
Compound: CC(C)=CCC/C(C)=C/CC/C(=C/COP(=O)(O)O)CC=C(C)C

- IC50 [1]: 0.016 µM
Compound: CC(C)=CCC/C(C)=C/CC/C(=C/COP(=O)(O)O)C(C)(C)C

Compound: CC(C)=CCC/C(C)=C/CC/C(=C/COP(=O)(OCc1ccc([N+](=O)[O-])o1)N(C)CCCCCl)CC=C(C)C (centres undefined)
- Activity [6]: inactive

Compound: CC(C)=CCC/C(C)=C/CC/C(=C/COP(=O)(OCc1ccc([N+](=O)[O-])o1)N(C)CCCCCl)C(C)(C)C (centres undefined)
- Activity [6]: inactive
